Measurements published in ChEMBL document CHEMBL1921740, “Pyrrolamide DNA gyrase inhibitors: optimization of antibacterial activity and efficacy” (Bioorg Med Chem Lett, 2011).
pIC50: −log10 of the molar value. Values after ≈ are worked out from the molar mass of the structure shown.

Assays:
DNA gyrase subunit B = DNA gyrase subunit B (Staphylococcus aureus, UniProt P0A0K8); assay: Inhibition of ATPase activity of recombinant Staphylococcus aureus DNA gyrase B hybrid tetramer enzyme reconstituted from Escherichia coli GyrA by ammonium molybdate/malachite green phosphate assay
How it was run: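 GyrB ATPase activity of a hybrid tetramer reconstituted in vitro from recombinant S. aureus protein. Released phosphate detected with ammonium molybdate/malachite green. Test compound assayed across a range of concentrations.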

Streptococcus pneumoniae [1] = assay: Antibacterial activity against Streptococcus pneumoniae ARC548; format: functional
Staphylococcus aureus [2] = assay: Antibacterial activity against Staphylococcus aureus ARC516; format: functional
Staphylococcus aureus [3] = assay: Antibacterial activity against methicillin-resistant, quinolone-resistant Staphylococcus aureus ARC517; format: functional
Moraxella catarrhalis = assay: Antibacterial activity against Moraxella catarrhalis ARC445; format: functional
Enterococcus faecium = assay: Antibacterial activity against Enterococcus faecium ARC073; format: functional
Haemophilus influenzae = assay: Antibacterial activity against Haemophilus influenzae ARC446; format: functional
Escherichia coli [4] = assay: Antibacterial activity against Escherichia coli ARC523; format: functional
Escherichia coli [5] = assay: Antibacterial activity against TolC-deficient Escherichia coli ARC524; format: functional
Streptococcus pneumoniae [6] = assay: Antibacterial activity against Streptococcus pneumoniae ARC548 infected in po dosed CD1 mouse lung infection pneumonia model assessed as reduction in viable bacterial counts administered 18 hrs after post infection measured after 24 hrs; format: functional
How it was run: (§1)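 Mice infected in the lung with S. pneumoniae received oral doses of drug or vehicle starting 18 h post-infection, at 40, 60 or 80 mg/kg, with a pre-treatment control group. Lungs were taken 24 h after treatment began, and homogenates were serially diluted and plated for viable counts. Results are reported as group mean log CFU/lung ± standard error.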

Streptococcus pneumoniae [7] = assay: Antibacterial activity against Streptococcus pneumoniae ARC548 infected in po dosed CD1 mouse lung infection pneumonia model assessed as dose required to maximum effect on reduction of viable bacterial counts administered 18 hrs after post infection measured after 24 hrs; format: functional; how it was run: as §1
[8] = Streptococcus pneumoniae, ARC548, read-out: MIC
[9] = Staphylococcus aureus, ARC516, read-out: MIC
[10] = Staphylococcus aureus, ARC517, read-out: MIC
[11] = Moraxella catarrhalis, ARC445, read-out: MIC
[12] = Enterococcus faecium, ARC073, read-out: MIC
[13] = Haemophilus influenzae, ARC446, read-out: MIC
[14] = Escherichia coli, ARC524, read-out: MIC

DNA gyrase subunit B, sequence (P0A0K8 whole entry): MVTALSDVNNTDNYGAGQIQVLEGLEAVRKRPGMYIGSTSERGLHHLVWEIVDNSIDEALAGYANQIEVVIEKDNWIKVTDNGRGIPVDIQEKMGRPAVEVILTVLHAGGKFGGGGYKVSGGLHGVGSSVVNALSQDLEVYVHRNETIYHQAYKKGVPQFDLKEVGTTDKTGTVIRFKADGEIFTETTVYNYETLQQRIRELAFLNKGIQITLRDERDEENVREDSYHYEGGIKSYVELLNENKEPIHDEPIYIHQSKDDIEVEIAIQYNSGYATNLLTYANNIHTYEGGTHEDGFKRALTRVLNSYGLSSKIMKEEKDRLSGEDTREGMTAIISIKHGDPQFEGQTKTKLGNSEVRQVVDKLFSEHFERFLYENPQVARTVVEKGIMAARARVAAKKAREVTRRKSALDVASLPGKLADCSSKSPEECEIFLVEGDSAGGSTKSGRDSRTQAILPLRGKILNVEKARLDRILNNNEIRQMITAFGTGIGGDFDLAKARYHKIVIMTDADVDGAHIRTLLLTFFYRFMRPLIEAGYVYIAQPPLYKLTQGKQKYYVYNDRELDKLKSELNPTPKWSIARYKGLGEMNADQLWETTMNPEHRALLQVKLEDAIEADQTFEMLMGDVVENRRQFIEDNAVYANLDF

Row | Structure (SMILES) | pIC50 (DNA gyrase subunit B) | MIC (Streptococcus pneumoniae [1]) [µg/mL] | MIC (Staphylococcus aureus [2]) [µg/mL] | MIC (Staphylococcus aureus [3]) [µg/mL] | MIC (Moraxella catarrhalis) [µg/mL] | MIC (Enterococcus faecium) [µg/mL] | MIC (Haemophilus influenzae) [µg/mL] | MIC (Escherichia coli [4]) [µg/mL] | MIC (Escherichia coli [5]) [µg/mL] | MIC (Streptococcus pneumoniae [1]; [8]) [µg/mL] | MIC (Staphylococcus aureus [2]; [9]) [µg/mL] | MIC (Staphylococcus aureus [3]; [10]) [µg/mL] | MIC (Moraxella catarrhalis; [11]) [µg/mL] | MIC (Enterococcus faecium; [12]) [µg/mL] | MIC (Haemophilus influenzae; [13]) [µg/mL] | MIC (Escherichia coli [5]; [14]) [µg/mL] | Activity (Streptococcus pneumoniae [6]) | ED50 (Streptococcus pneumoniae [6]) [mg/kg] | Activity (Streptococcus pneumoniae [7]) [mg/kg]
1 | Cc1[nH]c(C(=O)N[C@H]2CCN(c3ncc(C(=O)O)s3)C[C@H]2F)c(Cl)c1Cl (racemic) | > 8.00 | 0.13 (≈ 0.309 µM) | 2 (≈ 4.75 µM) | 4 (≈ 9.49 µM) | <0.06 | 0.5 (≈ 1.19 µM) | 0.5 (≈ 1.19 µM) | > 64 | 0.13 (≈ 0.309 µM) | – | – | – | – | – | – | – | – | – | –
2 | Cc1[nH]c(C(=O)NC2CCN(c3cc(C(N)=O)cc(Cl)n3)CC2)c(Cl)c1Cl | 7.52 | – | – | – | – | – | – | > 64 | – | 1 (≈ 2.32 µM) | 4 (≈ 9.29 µM) | 4 (≈ 9.29 µM) | 2 (≈ 4.64 µM) | 4 (≈ 9.29 µM) | > 64 | 2 (≈ 4.64 µM) | – | – | –
3 | CONC(=O)c1cnc(N2CCC(NC(=O)c3[nH]c(C)c(Cl)c3Cl)CC2)s1 | 7.30 | – | – | – | – | – | – | > 64 | – | 1 (≈ 2.31 µM) | 8 (≈ 18.5 µM) | 8 (≈ 18.5 µM) | 1 (≈ 2.31 µM) | 8 (≈ 18.5 µM) | 16 (≈ 37 µM) | 0.25 (≈ 0.578 µM) | – | – | –
4 | Cc1[nH]c(C(=O)NC2CCN(c3cc(C(N)=O)cc(Cl)n3)CC2)cc1Cl | 6.96 | – | – | – | – | – | – | > 64 | – | 4 (≈ 10.1 µM) | > 32 | 32 (≈ 80.8 µM) | – | > 32 | > 64 | 8 (≈ 20.2 µM) | – | – | –
5 | Cc1[nH]c(C(=O)NC2CCN(c3nc(C(=O)O)cs3)CC2)c(Cl)c1Cl | 7.70 | – | – | – | – | – | – | > 64 | – | 0.5 (≈ 1.24 µM) | 8 (≈ 19.8 µM) | 8 (≈ 19.8 µM) | 0.5 (≈ 1.24 µM) | 4 (≈ 9.92 µM) | 2 (≈ 4.96 µM) | 0.25 (≈ 0.62 µM) | – | – | –
6 | Cc1ccc(C(=O)NC2CCN(c3cc(C(N)=O)cc(Cl)n3)CC2)[nH]1 | 5.16 | – | – | – | – | – | – | > 64 | – | > 64 | > 64 | > 64 | > 64 | > 64 | > 64 | > 64 | – | – | –
7 | Cc1[nH]c(C(=O)NC2CCN(c3nnco3)CC2)c(Cl)c1Cl | 6.64 | – | – | – | – | – | – | > 64 | – | 4 (≈ 11.6 µM) | 32 (≈ 93 µM) | 32 (≈ 93 µM) | 4 (≈ 11.6 µM) | 32 (≈ 93 µM) | 64 (≈ 186 µM) | 4 (≈ 11.6 µM) | – | – | –
8 | Cc1[nH]c(C(=O)NC2CCN(c3cc(C(=O)O)cc(Cl)n3)CC2)c(Cl)c1Cl | 8.00 | – | – | – | – | – | – | > 64 | – | 0.5 (≈ 1.16 µM) | 2 (≈ 4.63 µM) | 2 (≈ 4.63 µM) | 0.13 (≈ 0.301 µM) | 1 (≈ 2.32 µM) | 4 (≈ 9.27 µM) | 0.25 (≈ 0.579 µM) | – | – | –
9 | Cc1[nH]c(C(=O)NC2CCN(c3ncc(C(=O)O)s3)CC2)c(Cl)c1Cl | 7.70 | – | – | – | – | – | – | > 64 | – | 0.5 (≈ 1.24 µM) | 8 (≈ 19.8 µM) | 8 (≈ 19.8 µM) | 0.5 (≈ 1.24 µM) | 2 (≈ 4.96 µM) | 2 (≈ 4.96 µM) | 0.25 (≈ 0.62 µM) | – | – | –
10 | Cc1[nH]c(C(=O)NC2CCN(C3CN[C@H](C(=O)O)C3)CC2)c(Cl)c1Cl (stereo not given in full) | 3.89 | – | – | – | – | – | – | > 64 | – | > 64 | > 64 | > 64 | > 64 | > 64 | > 64 | > 64 | – | – | –
11 | Cc1[nH]c(C(=O)NC2CCN(c3cc(C(N)=O)cc(Cl)n3)CC2)cc1Br | 7.00 | – | – | – | – | – | – | > 64 | – | 4 (≈ 9.08 µM) | 32 (≈ 72.6 µM) | 32 (≈ 72.6 µM) | 8 (≈ 18.2 µM) | > 64 | 64 (≈ 145 µM) | 4 (≈ 9.08 µM) | – | – | –
12 | Cc1[nH]c(C(=O)N[C@@H]2CCN(c3ncc(C(=O)O)s3)C[C@@H]2F)c(Cl)c1Cl | – | – | – | – | – | – | – | > 64 | – | 0.06 (≈ 0.142 µM) | 2 (≈ 4.75 µM) | 2 (≈ 4.75 µM) | 0.06 (≈ 0.142 µM) | 0.25 (≈ 0.593 µM) | 0.25 (≈ 0.593 µM) | 0.06 (≈ 0.142 µM) | Dose-dependent effect | 54 | 80
13 | Cc1[nH]c(C(=O)NC2CCN(c3cc(C(N)=O)cc(Cl)n3)CC2)cc1C#N | 6.82 | – | – | – | – | – | – | – | – | 4 (≈ 10.3 µM) | – | > 64 | – | – | > 64 | – | – | – | –
14 | Cc1[nH]c(C(=O)N[C@H]2CCN(c3ncc(C(=O)O)s3)C[C@H]2F)c(Cl)c1Cl | 7.46 | 2 (≈ 4.75 µM) | 16 (≈ 38 µM) | 32 (≈ 76 µM) | 1 (≈ 2.37 µM) | 4 (≈ 9.49 µM) | 4 (≈ 9.49 µM) | – | 0.5 (≈ 1.19 µM) | – | – | – | – | – | – | – | – | – | –
15 | Cc1[nH]c(C(=O)N[C@@H]2CCN(c3ncc(C(=O)O)s3)C[C@H]2F)c(Cl)c1Cl (racemic) | 6.96 | – | – | – | – | – | – | > 64 | – | 8 (≈ 19 µM) | > 64 | > 64 | 16 (≈ 38 µM) | 32 (≈ 76 µM) | 64 (≈ 152 µM) | 4 (≈ 9.49 µM) | – | – | –
